Measurements published in ChEMBL document CHEMBL3414530, “Synthesis, molecular modeling, and biological evaluation of novel RAD51 inhibitors” (Eur J Med Chem, 2015).
Active and inactive are the calls of the source. The calls are words filed in the database; no cut-off is given here.

Key:
[1] = target: T1, DNA repair protein RAD51 homolog 1 (Homo sapiens) (UniProt Q06609); assay: Inhibition of RAD51 (unknown origin) multimerization by gel filtration method
T1 sequence (whole entry): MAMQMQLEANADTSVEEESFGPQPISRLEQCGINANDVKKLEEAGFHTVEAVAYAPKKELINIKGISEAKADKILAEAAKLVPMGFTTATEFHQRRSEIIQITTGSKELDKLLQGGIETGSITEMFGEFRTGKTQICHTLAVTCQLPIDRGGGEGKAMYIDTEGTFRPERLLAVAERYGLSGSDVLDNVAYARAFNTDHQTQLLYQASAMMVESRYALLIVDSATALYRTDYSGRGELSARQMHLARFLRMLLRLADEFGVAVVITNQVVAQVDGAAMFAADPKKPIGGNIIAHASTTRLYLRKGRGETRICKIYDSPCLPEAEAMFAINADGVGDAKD
Summary of the method: (§1)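 Purified RAD51 (3.2 µg) preincubated with compound at 1:10 protein:compound molar ratio, 15 min at 37°C. Then 15 min in 50 mM triethanolamine-HCl pH 7.5, 0.5 mM Mg(OAc)2, 1 mM DTT, 2 mM ATP, 100 µg/ml BSA. Run on Superdex 200 PC 3.2/30 gel filtration in the same buffer. 50 µl fractions dot-blotted onto PVDF and probed with anti-RAD51 mAb 14B4.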

[2] = target: T1, DNA repair protein RAD51 homolog 1 (Homo sapiens); assay: Inhibition of RAD51 in human HeLa cells expressing DR-GFP assessed as reduction of homologous recombination frequency at 10 to 20 uM after 24 hrs by I-SceI inducible gene conversion assay; format: cell-based
Summary of the method: (§2)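 HeLa cells stably carrying DR-GFP (puromycin 2 µg/mL selection) were transiently transfected with I-SceI vector pCBASce for 24 h to induce DSBs. They were then treated with DMSO or compound at 10 or 20 µM for another 24 h. GFP-positive percentage was measured by flow cytometry as means±SD from three independent experiments.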

MDA-MB-468 = assay: Cytotoxicity against human MDA-MB-468 cells assessed as growth inhibition after 4 days by XTT assay; format: functional, cell-based; settings: MDA-MB-468, 96 h
Summary of the method: (§3)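 Cells kept in low-glucose DMEM with 10% FBS and 1% penicillin-streptomycin, seeded in 96-well plates the day before treatment. Compound exposure lasted four days, and the XTT cell proliferation kit was read on day 6 after drug addition. Dose-response cytotoxicity was measured in triplicate sets.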

[3] = Cytotoxicity against human MCF10A cells assessed as growth inhibition after 4 days by XTT assay; format: cell-based; settings: MCF-10A, 96 h
T47D = assay: Cytotoxicity against human T47D cells assessed as growth inhibition after 4 days by XTT assay; format: functional, cell-based; settings: 96 h
[4] = Cytotoxicity against human Hs578T cells assessed as growth inhibition after 4 days by XTT assay; format: functional, cell-based; settings: Hs-578T, 96 h; summary of the method: as §3
MDA-MB-361 = assay: Cytotoxicity against human MDA-MB-361 cells assessed as growth inhibition after 4 days by XTT assay; format: functional, cell-based; settings: MDA-MB-361, 96 h; summary of the method: as §3
HeLa = assay: Cytotoxicity against human HeLa cells assessed as growth inhibition after 4 days by XTT assay; format: functional, cell-based; settings: 96 h
T98G = assay: Cytotoxicity against human T98G cells assessed as growth inhibition after 4 days by XTT assay; format: functional, cell-based; settings: 96 h; summary of the method: as §3
U2OS = assay: Cytotoxicity against human U2OS cells assessed as growth inhibition after 4 days by XTT assay; format: functional, cell-based; settings: 96 h; summary of the method: as §3
K562 = assay: Cytotoxicity against human K562 cells assessed as growth inhibition after 4 days by XTT assay; format: functional, cell-based; settings: K562, 96 h
[5] = Selectivity ratio of IC50 for human MCF10A cells to IC50 for human T47D cells; format: ADME, cell-based, MCF-10A; settings: MCF10A cells versus T47D cells
MCF7 = assay: Cytotoxicity against human MCF7 cells assessed as growth inhibition after 4 days by XTT assay; format: functional, cell-based; settings: MCF7, 96 h; summary of the method: as §3
[6] = Selectivity ratio of IC50 for human MCF10A cells to IC50 for human T98G cells; format: ADME, cell-based, MCF-10A; settings: MCF10A cells versus T98G cells
[7] = target: T1, DNA repair protein RAD51 homolog 1 (Homo sapiens); assay: Inhibition of RAD51 in human HeLa cells expressing DR-GFP assessed as reduction of homologous recombination frequency after 24 hrs by I-SceI inducible gene conversion assay; format: cell-based; summary of the method: as §2
MDA-MB-435 = assay: Cytotoxicity against human MDA-MB-435 cells assessed as growth inhibition after 4 days by XTT assay; format: functional, cell-based; settings: MDA-MB-435, 96 h; summary of the method: as §3
[8] = target: T1, DNA repair protein RAD51 homolog 1 (Homo sapiens); assay: Inhibition of RAD51 (unknown origin) multimerization at 1:10 M ratio of protein to compound after 15 mins by gel filtration method; summary of the method: as §1
MDA-MB-231 = assay: Cytotoxicity against human MDA-MB-231 cells assessed as growth inhibition after 4 days by XTT assay; format: functional, cell-based; settings: MDA-MB-231, 96 h; summary of the method: as §3

Compound | IC50 (MDA-MB-468) | further results
O=S(=O)(Cc1ccccc1)N1C=Cc2ccccc2C1c1c[nH]c2ccccc12 (racemic) | 14.8 µM | inhibition [1]: Active; inhibition [2]: Active
O=S(=O)(Cc1ccccc1)N1CCc2ccccc2[C@H]1c1n[nH]c2ccccc12 | 14.3 µM | –
O=S(=O)(Cc1ccc(C(F)(F)F)cc1)N1CCc2ccccc2[C@@H]1c1c[nH]c2ccccc12 | 13.6 µM | –
O=S(=O)(Cc1ccccc1C(F)(F)F)N1CCc2ccccc2[C@H]1c1c[nH]c2ccccc12 | 16.7 µM | –
O=S(=O)(Cc1ccccc1)N1Cc2ccccc2[C@H]1c1c[nH]c2ccccc12 | > 12 µM | –
O=S(=O)(Cc1cccc(C(F)(F)F)c1)N1CCc2ccccc2[C@@H]1c1c[nH]c2ccccc12 | 11.1 µM | –
O=S(=O)(Cc1ccccc1)N1CCc2ccccc2[C@H]1c1c[nH]c2ccccc12 | 13.2 µM | –
O=S(=O)(Cc1ccccc1F)N1CCc2ccccc2[C@@H]1c1c[nH]c2ccccc12 | 12.7 µM | –
O=S(=O)(Cc1cccc(F)c1)N1CCc2ccccc2[C@H]1c1c[nH]c2ccccc12 | 17.2 µM | –
O=S(=O)(Cc1ccc(F)cc1)N1CCc2ccccc2[C@H]1c1c[nH]c2ccccc12 | 25.7 µM | –
O=S(=O)(Cc1cccc(C(F)(F)F)c1)N1CCc2ccccc2[C@H]1c1c[nH]c2ccccc12 | 22.2 µM | –
O=S(=O)(Cc1cccc(F)c1)N1CCc2ccccc2[C@@H]1c1c[nH]c2ccccc12 | 14.2 µM | –
O=S(=O)(Cc1ccccc1)N1Cc2ccccc2[C@@H]1c1c[nH]c2ccccc12 | – | IC50 [3]: > 30 µM; IC50 (T47D): 6.3 µM; IC50 [4]: 4.9 µM; IC50 (MDA-MB-361): 4.5 µM; IC50 (HeLa): 3.6 µM; IC50 (T98G): 9.5 µM; IC50 (U2OS): 4.7 µM; IC50 (K562): 3.6 µM; selectivity ratio [5]: > 4.8; IC50 (MCF7): 3.1 µM; selectivity ratio [6]: > 3.2; inhibition [7]: Dose-dependent effect; IC50 (MDA-MB-435): 4 µM; inhibition [8]: Active; IC50 (MDA-MB-231): 3.5 µM
Nc1ncc([C@@H]2c3ccccc3CCN2S(=O)(=O)Cc2ccccc2)s1 | > 25 µM | –
O=S(=O)(Cc1ccccc1)N1CC=Cc2ccccc2[C@H]1c1c[nH]c2ccccc12 | > 50 µM | –
O=S(=O)(Cc1ccccc1C(F)(F)F)N1CCc2ccccc2[C@@H]1c1c[nH]c2ccccc12 | 14.8 µM | –
COc1nccc2c(C3c4ccccc4C=CN3S(=O)(=O)Cc3ccccc3)c[nH]c12 (racemic) | 6.3 µM | –
O=S(=O)(Cc1ccc(F)cc1)N1CCc2ccccc2[C@@H]1c1c[nH]c2ccccc12 | 11.2 µM | –
COc1cc2c(C3c4ccccc4C=CN3S(=O)(=O)Cc3ccccc3)c[nH]c2cn1 (racemic) | 12.7 µM | –
O=S(=O)(Cc1ccccc1F)N1CCc2ccccc2[C@H]1c1c[nH]c2ccccc12 | 19.2 µM | –
O=S(=O)(Cc1ccccc1)N1CCc2ccccc2[C@@H]1c1c[nH]c2ccccc12 | 11.7 µM | –
O=S(=O)(Cc1ccccc1)N1CCc2ccccc2[C@@H]1c1n[nH]c2ccccc12 | 9.5 µM | –
O=S(=O)(Cc1ccccc1)N1C=Cc2ccccc2C1c1c[nH]c2ncccc12 (racemic) | 6.2 µM | –
O=S(=O)(Cc1ccccc1)N1CC=Cc2ccccc2[C@@H]1c1c[nH]c2ccccc12 | 14.7 µM | –
O=S(=O)(Cc1ccc(C(F)(F)F)cc1)N1CCc2ccccc2[C@H]1c1c[nH]c2ccccc12 | 20.7 µM | –
